According to ChEMBL document CHEMBL1123129, “Hypolipidemic activity of indan-1,3-dione derivatives in rodents” (J Med Chem, 1985):

What was measured:
Assay type in all cases: functional
Mus musculus [1] = assay: Compound was evaluated for the hypolipidemic activity in CF1 male mice at a dose of 20 mg/kg per day intraperitoneally for serum cholesterol at 16th day.; settings: route intraperitoneal
In short: (§1)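 CF1 male mice (~30 g) were dosed ip daily. Tail-vein blood was collected on day 9 and day 16 between 8:00 and 9:30 a.m. Serum cholesterol was measured by modified Liebermann–Burchard on duplicate 25-µL samples. Triglyceride was measured on day 16 in a separate group, duplicate 50-µL samples. Values are % control, mean ± SD, N = 6; Student's t test.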

Mus musculus [2] = assay: Compound was evaluated for the hypolipidemic activity in CF1 male mice at a dose of 20 mg/kg per day intraperitoneally for serum triglyceride at 16th day.; settings: route intraperitoneal; in short: as §1
Mus musculus [3] = assay: Hypolipidemic activity in CF1 male mice at a dose of 20 mg/kg per day, serum cholesterol measured on the 9th day
In short: (§2)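 CF1 male mice (~30 g) were given 20 mg/kg per day ip at 11:00 a.m.; N = 6 per group. Tail-vein serum was collected in nonheparinized microcapillaries. Cholesterol was measured on days 9 and 16 by modified Liebermann–Burchard on duplicate 25 µL samples. Triglyceride was measured on day 16 in a separate group, duplicate 50 µL. Values are % control ± SD; Student's t test.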

Mus musculus [4] = assay: Hypolipidemic activity in CF1 male mice at a dose of 20 mg/kg per day, serum cholesterol measured on the 16th day; in short: as §2
Mus musculus [5] = assay: Hypolipidemic activity in CF1 male mice at a dose of 20 mg/kg per day, serum triglyceride measured on the 16th day; in short: as §2
Mus musculus [6] = assay: Compound was evaluated for the hypolipidemic activity in CF1 male mice at a dose of 20 mg/kg per day intraperitoneally of serum cholesterol at 9th day; settings: route intraperitoneal; in the assay text read “150 mg/kg” for “20 mg/kg”; in short: as §1

O=C(O)c1ccc(C2C(=O)c3ccccc3C2=O)cc1
Control (Mus musculus [1]): 78%
Control (Mus musculus [2]): 95%
Serum cholesterol, % of control (Mus musculus [3]): 95%

O=C1c2ccccc2C(=O)C1c1ccc2ccccc2c1
Serum cholesterol, % of control (Mus musculus [3]): 72%
Serum cholesterol, % of control (Mus musculus [4]): 66%
Serum triglyceride, % of control (Mus musculus [5]): 66%

O=C1CC(=O)c2ccccc21
Serum cholesterol, % of control (Mus musculus [3]): 74%
Serum cholesterol, % of control (Mus musculus [4]): 60%
Serum triglyceride, % of control (Mus musculus [5]): 79%

CCOc1ccc(C2C(=O)c3ccccc3C2=O)cc1
Serum cholesterol, % of control (Mus musculus [3]): 66%
Serum cholesterol, % of control (Mus musculus [4]): 59%
Serum triglyceride, % of control (Mus musculus [5]): 81%

O=C1c2ccccc2C(=O)C1c1c(Cl)cccc1Cl
Serum cholesterol, % of control (Mus musculus [3]): 71%
Serum cholesterol, % of control (Mus musculus [4]): 68%
Serum triglyceride, % of control (Mus musculus [5]): 61%

CCC1C(=O)c2ccccc2C1=O
Serum cholesterol, % of control (Mus musculus [3]): 63%
Serum cholesterol, % of control (Mus musculus [4]): 60%
Serum triglyceride, % of control (Mus musculus [5]): 63%

CC1C(=O)c2ccccc2C1=O
Serum cholesterol, % of control (Mus musculus [3]): 74%
Serum cholesterol, % of control (Mus musculus [4]): 58%
Serum triglyceride, % of control (Mus musculus [5]): 61%

O=C1c2ccccc2C(=O)C1c1ccc(Cl)cc1Cl
Serum cholesterol, % of control (Mus musculus [3]): 89%
Serum cholesterol, % of control (Mus musculus [4]): 73%
Serum triglyceride, % of control (Mus musculus [5]): 87%

CCCCCC1C(=O)c2ccccc2C1=O
Serum cholesterol, % of control (Mus musculus [3]): 65%
Serum cholesterol, % of control (Mus musculus [4]): 64%
Serum triglyceride, % of control (Mus musculus [5]): 70%

O=C1c2ccccc2C(=O)C1c1ccc(Cl)c(Cl)c1
Serum cholesterol, % of control (Mus musculus [3]): 93%
Serum cholesterol, % of control (Mus musculus [4]): 84%
Serum triglyceride, % of control (Mus musculus [5]): 89%

Cc1ccc(C2C(=O)c3ccccc3C2=O)c(C)c1
Serum cholesterol, % of control (Mus musculus [3]): 61%
Serum cholesterol, % of control (Mus musculus [4]): 54%
Serum triglyceride, % of control (Mus musculus [5]): 58%

COc1cccc(C2C(=O)c3ccccc3C2=O)c1
Serum cholesterol, % of control (Mus musculus [3]): 75%
Serum cholesterol, % of control (Mus musculus [4]): 67%
Serum triglyceride, % of control (Mus musculus [5]): 55%

O=C(O)c1ccccc1C1C(=O)c2ccccc2C1=O
Control (Mus musculus [1]): 78%
Control (Mus musculus [2]): 52%
Serum cholesterol, % of control (Mus musculus [3]): 79%

CCCCC1C(=O)c2ccccc2C1=O
Serum cholesterol, % of control (Mus musculus [3]): 74%
Serum cholesterol, % of control (Mus musculus [4]): 58%
Serum triglyceride, % of control (Mus musculus [5]): 63%

O=C1c2ccccc2C(=O)C1c1ccc(-c2ccccc2)cc1
Serum cholesterol, % of control (Mus musculus [3]): 78%
Serum cholesterol, % of control (Mus musculus [4]): 64%
Serum triglyceride, % of control (Mus musculus [5]): 63%

CCCC1C(=O)c2ccccc2C1=O
Serum cholesterol, % of control (Mus musculus [3]): 68%
Serum cholesterol, % of control (Mus musculus [4]): 66%
Serum triglyceride, % of control (Mus musculus [5]): 52%

Cc1ccccc1C1C(=O)c2ccccc2C1=O
Serum cholesterol, % of control (Mus musculus [3]): 73%
Serum cholesterol, % of control (Mus musculus [4]): 69%
Serum triglyceride, % of control (Mus musculus [5]): 49%

COc1ccc(C2C(=O)c3ccccc3C2=O)c(OC)c1
Serum cholesterol, % of control (Mus musculus [3]): 89%
Serum cholesterol, % of control (Mus musculus [4]): 74%
Serum triglyceride, % of control (Mus musculus [5]): 87%

O=C1c2ccccc2C(=O)C1c1cccc(Cl)c1
Serum cholesterol, % of control (Mus musculus [3]): 70%
Serum cholesterol, % of control (Mus musculus [4]): 60%
Serum triglyceride, % of control (Mus musculus [5]): 70%

O=C1c2ccccc2C(=O)C1c1ccccc1Cl
Serum cholesterol, % of control (Mus musculus [3]): 75%
Serum cholesterol, % of control (Mus musculus [4]): 56%
Serum triglyceride, % of control (Mus musculus [5]): 55%

COc1ccc(C2C(=O)c3ccccc3C2=O)cc1OC
Serum cholesterol, % of control (Mus musculus [3]): 75%
Serum cholesterol, % of control (Mus musculus [4]): 69%
Serum triglyceride, % of control (Mus musculus [5]): 66%

Cc1ccc(C2C(=O)c3ccccc3C2=O)cc1
Serum cholesterol, % of control (Mus musculus [3]): 68%
Serum cholesterol, % of control (Mus musculus [4]): 65%
Serum triglyceride, % of control (Mus musculus [5]): 42%

Cc1cccc(C2C(=O)c3ccccc3C2=O)c1
Serum cholesterol, % of control (Mus musculus [3]): 75%
Serum cholesterol, % of control (Mus musculus [4]): 71%
Serum triglyceride, % of control (Mus musculus [5]): 51%

COc1ccccc1C1C(=O)c2ccccc2C1=O
Serum cholesterol, % of control (Mus musculus [3]): 79%
Serum cholesterol, % of control (Mus musculus [4]): 72%
Serum triglyceride, % of control (Mus musculus [5]): 48%

O=C1c2ccccc2C(=O)C1c1ccc(Br)cc1 [BROMINDIONE]
Serum cholesterol, % of control (Mus musculus [3]): 72%
Serum cholesterol, % of control (Mus musculus [4]): 56%
Serum triglyceride, % of control (Mus musculus [5]): 66%

CCOC(=O)C(C)(C)Oc1ccc(Cl)cc1 [CLOFIBRATE]
Control (Mus musculus [6]): 88%
Serum cholesterol, % of control (Mus musculus [4]): 87%
Serum triglyceride, % of control (Mus musculus [5]): 75%

O=C1c2ccccc2C(=O)C1c1ccc(Cl)cc1 [CLORINDIONE]
Serum cholesterol, % of control (Mus musculus [3]): 64%
Serum cholesterol, % of control (Mus musculus [4]): 63%
Serum triglyceride, % of control (Mus musculus [5]): 47%

O=C1c2ccccc2C(=O)C1c1ccccc1 [PHENINDIONE]
Serum cholesterol, % of control (Mus musculus [3]): 64%
Serum cholesterol, % of control (Mus musculus [4]): 60%
Serum triglyceride, % of control (Mus musculus [5]): 60%
